Assay outcomes (PubChem BioAssay)
HIF activator – HIF pathway transcriptional activators, primary screen, cell-based, U2OS HRE-luciferase, luminescence. U2OS HRE-luciferase reporter; normalized: DMSO 0%, desferrioxamine 100%. activation, % at 7.5 µM (by protocol). 300,000 compounds, 0.32% hits. AID 1910, 2009;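 active means mean activation of at least 10% of the iron chelator positive control signal, with at least half of replicates also reaching 10%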
NS3 helicase inh – inhibitors of HCV NS3 helicase, primary screen, biochemical, Cy5 molecular beacon fluorescence | Hepatitis C virus NS3 helicase | NS3 helicase DNA unwinding | inhibition, % at 10.9 µM | 290,000 compounds, 0.56% hits;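 active means inhibition above the mean of all tested compounds plus 3 SD, set per campaign, cut at about 35% in these data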
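System: Hepatitis C virus NS3 helicase domain fragment enzyme | Reagent: Annealed dual-labelled DNA beacon duplex, ATP-started | Compound dosing: 10.9 µM single point, 0.8% DMSO | Incubation: 1 h reaction at 25 °C, ATP-initiated | Technique: Cy5 fluorescence | Evaluation: Percent inhibition from t60/t0 fluorescence ratio | Benchmarks: Low DMSO, high thioflavine S at 110 µM | Replication: Singlicate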
PP1 counter – PP1-alpha phosphatase inhibitors, primary screen, counter-screen for PP5 inhibitor project, biochemical, fluorescence, OMFP substrate, single point | Serine/threonine-protein phosphatase PP1-alpha catalytic subunit (Homo sapiens), P62136 | purified PP1alpha | inhibition, % at 6.7 µM | AID 2235, 2010 | 320,000 compounds, 0.9% hits;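 active means inhibition above the mean inhibition of all tested compounds plus 3 SD, computed separately for each screening campaign, cut at about 15% in these data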
Target sequence (P62136 whole entry, looked up): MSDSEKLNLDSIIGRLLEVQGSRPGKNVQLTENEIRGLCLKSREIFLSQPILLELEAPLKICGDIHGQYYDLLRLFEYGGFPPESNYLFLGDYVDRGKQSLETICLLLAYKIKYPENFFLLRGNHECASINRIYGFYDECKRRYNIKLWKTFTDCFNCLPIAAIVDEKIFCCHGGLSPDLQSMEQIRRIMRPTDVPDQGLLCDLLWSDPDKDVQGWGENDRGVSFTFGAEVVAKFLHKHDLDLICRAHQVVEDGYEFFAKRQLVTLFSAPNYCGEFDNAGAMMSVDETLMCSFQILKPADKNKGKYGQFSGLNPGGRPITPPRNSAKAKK
PP5 primary – PP5 phosphatase inhibitors, primary screen, biochemical, fluorescence | Serine/threonine-protein phosphatase 5 (Homo sapiens), P53041 | purified PP5c, OMFP substrate fluorescence | inhibition, % at 6.7 µM | 320,000 compounds, 0.18% hits | AID 1987, 2009;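 active means inhibition above the campaign's mean inhibition across all tested compounds plus 3 SD, cut at about 9.5% in these data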
FID counter – compounds displacing fluorescent DNA intercalator, primary screen, artefact control for HCV NS3 helicase inhibitor project, biochemical, FID fluorescence | DNA fluorescent intercalator displacement | inhibition, % at 7.9 µM | 290,000 compounds, 0.17% hits; in the data active means inhibition above about 37%;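 further: higher means more ethidium bromide displaced from hairpin DNA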
PP5 inh confirm – PP5 phosphatase inhibitors, confirmation, biochemical, fluorescence, human; shares compounds with PP5 primary; Purified PP5, fluorogenic phosphatase substrate; inhibition, % at 6.7 µM; 460 compounds, 22% hits; AID 2331, 2010; in the data active means inhibition above about 9.5%
PP1 inh counter – PP1 phosphatase inhibitors, counter-screen for PP5 inhibitor project, biochemical, fluorescence, triplicate. shares compounds with PP5 primary. AID 2355, 2010. PP1 enzyme, fluorescent phosphatase substrate. 460 compounds, 4% hits. inhibition, % at 6.7 µM; in the data active means inhibition above about 16%
Each line names hits and unclear results; the compound was inactive in the other large screens (follow-up assays come after a bar, where shown). The list is not random: actives were taken first. Their share in the collection is about 1.9%.

Cc1ccc(NC(=O)C2C3C=CC(O3)C2C(=O)O)c(C)c1 (stereo not given)	PP5 primary 18 | PP5 inh confirm inactive | PP1 inh counter inactive
COc1ccc(-c2cc(-c3c(O)c(OC)c4occc4c3OC)[nH]n2)cc1	PP5 primary 11 | PP5 inh confirm inactive | PP1 inh counter inactive
Cc1cc(C)c(NC(=O)CN(C)C(=O)CNC(=O)c2cccs2)c(C)c1	none (no result: HIF activator, NS3 helicase inh, FID counter)
COc1cccc(/C=N/NC(=O)C(c2ccncc2)N2CCOCC2)c1 (stereo not given)	none
Cc1cccc(C(=O)NNC(=O)CSc2nnc(C3CC3)n2C)c1	none
COc1ccc(NC(=O)C2CC(=O)N(C)C(=Nc3ccc4c(c3)OCO4)S2)cc1 (stereo not given)	PP5 primary 12 (no result: HIF activator) | PP5 inh confirm inactive | PP1 inh counter inactive
O=C(O)C(Cc1ccccc1)N1C(=O)/C(=C/c2ccccc2)SC1=S (stereo not given)	none
O=C(COc1cccnc1[N+](=O)[O-])c1ccc(Cl)s1	PP5 primary 11 | PP5 inh confirm inactive | PP1 inh counter inactive
Cc1onc(-c2c(Cl)cccc2Cl)c1C(=O)N/N=C(\N)COc1ccc(Cl)cc1	PP5 primary 12 | PP5 inh confirm inactive | PP1 inh counter inactive
Cc1ccc(S(=O)(=O)/N=C2/C=C(Sc3ncn[nH]3)C(=O)c3ccccc32)c(C)c1	PP5 primary 13 (no result: HIF activator) | PP5 inh confirm 36 | PP1 inh counter inactive
CC1CCN(C2(O)C(=O)Nc3ccc(Br)cc32)CC1 (stereo not given)	none
N#Cc1c(N(CCO)CCO)nc(N)c2c(N)nc3c(c12)CC(=O)N3CC1CCCO1 (stereo not given)	none
CC(=O)N(C)c1ccc(NC(=O)CCN2C(=O)c3ccccc3C2=O)cc1	none
O=C(O)COc1ccc2c(c1)O/C(=C\c1ccco1)C2=O	none
COC(=O)c1[nH]c(C)c(/C(O)=C2\C(=O)C(=O)N(CCN(C)C)C2c2ccccc2OC)c1C (stereo not given)	none
COC(=O)c1[nH]c(C)c(/C(O)=C2\C(=O)C(=O)N(CCN3CCOCC3)C2c2ccccc2OC)c1C (stereo not given)	PP5 primary 11 | PP5 inh confirm inactive | PP1 inh counter inactive
C=CCn1c(O)c(C=Nc2ccc(CN3CCCCC3)cc2)c(=O)[nH]c1=S	none
Cc1ccc(NC(=O)C2C3C=CC(O3)C2C(=O)O)cc1C (stereo not given)	PP5 primary 23 | PP5 inh confirm inactive | PP1 inh counter 23
CCn1cc([N+](=O)[O-])c(C(=O)N2N=C3/C(=C/c4cccs4)CCCC3C2c2cccs2)n1 (stereo not given)	none
Cc1nnc(NC(=O)C2C3C=CC(O3)C2C(=O)O)s1 (stereo not given)	PP5 primary 16 | PP5 inh confirm 16 | PP1 inh counter inactive
COc1cc(/C=C/C(=O)Nc2cc(C(F)(F)F)ccc2Cl)cc(OC)c1OC	PP5 primary 9.9 | PP5 inh confirm inactive | PP1 inh counter inactive
Cn1ccnc1C(=O)c1ccc(Cl)c(S(=O)(=O)N2CCOCC2)c1	PP5 primary 10.0 | PP5 inh confirm inactive | PP1 inh counter inactive
O=C(N/N=C\c1c(O)ccc2ccccc12)c1ccc(Cn2cccn2)o1	HIF activator 38, PP5 primary 19 | PP5 inh confirm inactive | PP1 inh counter inactive
COc1cccc(NC(=O)CN(C)C(=O)c2cccnc2Nc2cccc(C(F)(F)F)c2)c1	PP5 primary 14 (no result: HIF activator, NS3 helicase inh, FID counter) | PP5 inh confirm 9.7 | PP1 inh counter inactive
COc1ccc(-c2cn(-c3ccc(Cl)cc3)c3[n+]2CCCCC3)cc1	PP5 primary 19 | PP5 inh confirm inactive | PP1 inh counter inactive
COC(=O)c1sc2cc(C(F)(F)F)cnc2c1-c1cccnc1	PP5 primary 12 | PP5 inh confirm inactive | PP1 inh counter inactive
Cc1cccc(NC(=O)C2C3C=CC(O3)C2C(=O)O)c1 (stereo not given)	PP5 primary 9.8 | PP5 inh confirm inactive | PP1 inh counter inactive
O=C(Nc1ccc(O)cc1)/C(=C\C=C\c1ccccc1)NC(=O)c1ccccc1	PP5 primary 12 | PP5 inh confirm inactive | PP1 inh counter inactive
Cc1ccc(/C=N/NC(=O)C2COc3ccccc3O2)s1 (stereo not given)	none (no result: NS3 helicase inh, FID counter)
O=C1CC(N2CCN(c3ccc(Cl)cc3)CC2)C(=O)N1c1ccccc1 (stereo not given)	PP5 primary 10 | PP5 inh confirm inactive | PP1 inh counter inactive
Cc1ccc(NC(=O)CN(C)C(=O)c2ccc(NS(=O)(=O)c3ccc4[nH]c(=O)[nH]c4c3)cc2)cc1	none (no result: HIF activator, NS3 helicase inh, FID counter)
Cc1ccc(S(=O)(=O)/N=C2/C=C(Sc3ncn[nH]3)C(=O)c3ccccc32)cc1	PP5 primary 13 (no result: HIF activator) | PP5 inh confirm 23 | PP1 inh counter 24
Cc1ccc(S(=O)(=O)/N=C2\C=C(Nc3cccc(C(=O)O)c3)C(=O)c3ccccc32)c(C)c1	PP5 primary 9.8 | PP5 inh confirm 36 | PP1 inh counter inactive
O=C(Nc1ccc(OC(F)(F)F)cc1)C1CCCN(C(=O)c2ccc(Cl)cc2)C1 (stereo not given)	PP5 primary 14 (no result: HIF activator, NS3 helicase inh, FID counter) | PP5 inh confirm inactive | PP1 inh counter inactive
COc1ccc(Nc2sc(C(=O)Nc3cccc(Cl)c3)c(N)c2C(=O)Nc2ccccc2OC)cc1	PP5 primary 12 | PP5 inh confirm inactive | PP1 inh counter inactive
COc1cccc(-n2cc(CNC(=O)C3CCC(=O)N(C4CC4)C3)cn2)c1 (stereo not given)	none
Cc1cccc(NC(=O)C2C3C=CC(O3)C2C(=O)O)c1C (stereo not given)	PP5 primary 10 | PP5 inh confirm inactive | PP1 inh counter inactive
CN(C)CCCNC(=O)/C(=C\c1ccc(-c2ccc(Br)cc2)o1)NC(=O)c1ccccc1	none
CSCc1cc(N(C)c2ccccc2)nc(-c2ccccc2)n1	none
CCCn1c(SCC(=O)NC2CCCC2)nnc1-c1ccccn1	PP5 primary 11 | PP5 inh confirm inactive | PP1 inh counter inactive
O=C(C1CC(=O)N(c2ccc3c(c2)OCCO3)C1)N1CCN(Cc2ccccc2F)CC1 (stereo not given)	none (no result: HIF activator, NS3 helicase inh, FID counter)
O=S(=O)(c1ccc(N2CCN(CCO)CC2)nc1)N1CCOCC1	none (no result: NS3 helicase inh, FID counter)
CC(C)C(=O)Nc1nnc(SCC(=O)Nc2ccc3c(c2)OCCO3)s1	PP5 primary 13 | PP5 inh confirm inactive | PP1 inh counter inactive
CCOc1ccc(C(=O)/C=C/c2cn(CN3CCN(C)CC3)c3ccccc23)cc1	PP5 primary 11 (no result: HIF activator) | PP5 inh confirm inactive | PP1 inh counter inactive
COC(=O)c1ccc(NC(=O)C2C3C=CC(O3)C2C(=O)O)cc1 (stereo not given)	PP5 primary 21 | PP5 inh confirm inactive | PP1 inh counter inactive
COc1ccc(C2=CC3=C(Br)C(=O)C(C)(O)C(=O)C3=CO2)cc1 (stereo not given)	none (no result: NS3 helicase inh, FID counter)
